From PubChem
A selection: hits, their analogues and other compounds. The true share with any hit is near 4.8%.
FLuc inhib CS = firefly luciferase enzyme inhibitors, primary screen, artefact control for luciferase-based inhibitor screens, biochemical, luminescence, ATPLite; 200,000 tested, 1.5% active; inhibition, % at 10 µM; 10 min; Luciferin 4-monooxygenase (Photinus pyralis), P08659;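 active = inhibition above about 50% when tested at 10 µM, limit read from the data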
Target sequence (P08659 whole entry, looked up): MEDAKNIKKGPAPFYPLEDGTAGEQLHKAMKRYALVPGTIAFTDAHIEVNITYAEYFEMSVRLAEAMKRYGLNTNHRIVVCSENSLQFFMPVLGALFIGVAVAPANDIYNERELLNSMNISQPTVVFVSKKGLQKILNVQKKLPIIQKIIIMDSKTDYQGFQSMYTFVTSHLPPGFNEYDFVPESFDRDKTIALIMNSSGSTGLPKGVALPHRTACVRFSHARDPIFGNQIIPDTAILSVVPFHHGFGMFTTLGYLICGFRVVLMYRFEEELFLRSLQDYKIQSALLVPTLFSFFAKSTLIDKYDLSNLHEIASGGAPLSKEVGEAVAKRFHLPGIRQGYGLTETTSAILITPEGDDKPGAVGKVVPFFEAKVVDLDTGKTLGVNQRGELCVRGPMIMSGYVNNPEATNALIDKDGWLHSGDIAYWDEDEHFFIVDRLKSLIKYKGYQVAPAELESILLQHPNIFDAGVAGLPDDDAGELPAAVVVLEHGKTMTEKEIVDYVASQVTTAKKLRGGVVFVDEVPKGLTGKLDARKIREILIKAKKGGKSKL
APP 5UTR inh = inhibitors of APP translation via 5'UTR reporter, primary screen, APP 5'UTR luciferase, SH-SY5Y cells; SH-SY5Y APP 5'UTR-luciferase reporter, luminescence; inhibition, % at 2 µM; 190,000 tested, 0.82% active; AID 1285, 2008;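 active = inhibition above a set limit, derived from the sample mean plus 3 SD, cut at about 45% in these data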
STAT1 activator = STAT1 signaling activators, primary screen, cell-based, HTS, luciferase reporter; NIH 3T3 STAT1-luciferase reporter, IFN-gamma, luminescence; 100% = IFN-gamma alone, no compound; 200,000 tested, 2.6% active; activation (% of control), % at 5.5 µM;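 active = activation above the screen-wide mean activation plus 3 SD, cut at about 130% in these data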;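 note: raw ratio to IFN-gamma control signal so 100% means no change and 0% no light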
FLuc stim CS = FLuc activators, initial screening, artefact control for FLuc-dependent activation tests, biochemical, ATPlite luminescence; Luciferin 4-monooxygenase (Photinus pyralis), P08659; ATPlite luciferase biochemical, 10 min; 0 = ATP-free wells, 1 = DMSO control; activation factor at 10 µM; 200,000 tested, under 10 active;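 active = luciferase activation factor, scaled between plate controls, of at least 2 with compound at 10 µM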
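Material: Luciferase/luciferin reagent mix; Doses: test compounds dosed from 2 mM stocks in 100% DMSO; Schedule: 10 min incubation after luciferase reagent addition, room temperature; Measured by: luminescence from luciferase reaction; Read-out: luminescence gain marking luciferase activators.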
NF-kB expr up = activators of NF-kB expression in neurons, primary screen, cell-based, HTS | 190,000 tested, 1.6% active | human neuronal cells, NF-kB reporter expression; hits give high values | AID 1239, 2008 | fold change at 12.5 µM; in the data active = fold change above about 3.3
APP 5'UTR act = activators of APP 5'UTR luciferase reporter, primary screen, SH-SY5Y cells; 190,000 tested, 1% active; SH-SY5Y APP 5'UTR luciferase reporter, luminescence; zero percent = DMSO vehicle wells; AID 1276, 2008; activation, % at 2 µM;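 active = activation above a set limit, based on mean plus 3 SD of controls, cut at about 140% in these data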
Numbers without * were called inactive; . = no result given.

SMILES | FLuc inhib CS | APP 5UTR inh | STAT1 activator | FLuc stim CS | NF-kB expr up | APP 5'UTR act
Cc1ccc(C(=O)O/N=C(\N)c2cccc([N+](=O)[O-])c2)cc1 | 96* | -158 | 147* | 0 | 3.8* | 158*
Cc1ccc(NC(=S)N=Nc2c(O)n(C)c3ccc(S(=O)(=O)N4CCOCC4)cc23)cc1 | -6 | 69* | 87 | 1.1 | 0.6 | -69
COc1cccc(CN2CCN(C(=S)NCc3ccc(Cl)cc3)CC2)c1 | -7 | 12 | 99 | 1.1 | 0.8 | -12
CCOC(=O)c1c(N)nn(C(=O)C(C)C)c1-c1ccccc1 | -2 | -4 | 99 | 1 | 1.1 | 4
CCOc1ccccc1N1CCN(Cc2c(C)n(C)n(-c3ccccc3)c2=O)CC1 | -2 | 4 | 96 | 1 | 0.98 | -4
OCc1cn(-c2ccccc2)nc1-c1ccc2c(c1)OCCO2 | 2 | -62 | 144* | 1 | 2.4 | 62
CCCc1c(C)c2ccc(OCC(C)=O)cc2oc1=O | 4 | -40 | 131* | 1 | 2 | 40
CSc1ccc(-c2ccco2)nn1 | 27 | -29 | 129* | 0.7 | 1.7 | 29
N#CC1=C2SCC(O)(c3ccccc3)N2C(=O)CC1c1cccs1 (configuration not stated) | -6 | 91* | 98 | 1.1 | 2.4 | -91
COc1ccc(-c2cnnc(N/N=C/c3ccc(-c4ccc([N+](=O)[O-])cc4)o3)n2)cc1 | -2 | 90* | 101 | 1 | 1.1 | -90
Cc1ccc(C(C(=O)Nc2ccc(C(C)C)cc2)N(C)C(=O)c2ccc(=O)[nH]c2)cc1 (configuration not stated) | -7 | 2 | 98 | 1.1 | 1 | -2
COc1ccccc1NC(=O)C/C(C)=N/NC(=O)COc1c(Br)cc(Br)cc1OC | -6 | -10 | 101 | 1.1 | 1.1 | 10
Cc1cccc(NC(=O)COc2ccc(/C=C\c3[nH]c(=O)[nH]c(=O)c3[N+](=O)[O-])cc2)c1 | -3 | -18 | 109 | 1 | 1 | 18
NNc1nc2c(-c3ccc(F)cc3)nnn2c2ccccc12 | 24 | -134 | 141* | 0.8 | 0.97 | 134
COC(=O)c1ccc(/C=N/NC(=O)CC(=O)NCc2cccnc2)cc1 | -7 | 1 | 98 | 1.1 | 1.2 | -1
CC(C)c1ccc(/C=C/C(=O)NC2=NCCS2)cc1 | 67* | -222 | 95 | 0.3 | 3.1 | 222*
Cc1cnc(NC(=O)CSc2nnc(-c3ccccc3)o2)s1 | -2 | -113 | 129* | 1 | 2.5 | 113
Cc1ccc(S(=O)(=O)c2c(C)nn(C(C)(C)C)c2OC(=O)c2ccco2)cc1 | 3 | 8 | 138* | 1 | 1.1 | -8
CC(=O)NC1=NN(C(C)=O)C(C)(c2ccccc2)S1 (configuration not stated) | -4 | 49* | 101 | 1 | 1.4 | -49
Cc1ncc(CO)c(/C=N/N=C/c2ccccc2O)c1O | 8 | -64 | 110 | 0.9 | 3.6* | 64
Cc1ccc(NC(=O)N/C=C/c2ccccc2)cc1 | 12 | -105 | 146* | 0.9 | 1.5 | 105
Cc1ccc(C)c(OCC(=O)O/N=C(\N)c2ccccn2)c1 | 2 | -112 | 135* | 1 | 6.2* | 112
Nc1nc(CN2CCCCCC2)nc(Nc2ccccc2)n1 | -6 | -10 | 98 | 1.1 | 0.74 | 10
COc1ccc(NC(=O)Cc2ccccc2)cn1 | -4 | -9 | 100 | 1 | 1.1 | 9
COc1ccc(C(C)=O)cc1COC(=O)c1cnc(Cl)c(Cl)c1 | -6 | 18 | 103 | 1.1 | 1 | -18
SMILES | FLuc inhib CS | APP 5UTR inh | STAT1 activator | FLuc stim CS | NF-kB expr up | APP 5'UTR act
O=C(NCCCn1ccnc1)c1cc2cc([N+](=O)[O-])ccc2oc1=O | -4 | 13 | 104 | 1 | 1.1 | -13
CC(C)CCNC(=O)C(=O)Nc1ccccc1 | 10 | -130 | 129* | 0.9 | 3 | 130
Cc1ccn2cc(CSc3ccccc3)nc2c1 | 42 | -172 | 131* | 0.6 | 6.3* | 172*
CCOc1ccc(NC(=S)NCc2nc3ccccc3[nH]2)cc1 | -3 | 5 | 98 | 1 | 0.73 | -5
COC(=O)c1c(NC(=O)Nc2ccc(Cl)cc2)sc(C)c1C | -5 | . | 101 | 1 | 1.1 | .
O=c1[nH]c2ccccc2c2nc3ccccn3c12 | 54* | -17 | 115 | 0.5 | 1.1 | 17
COC(=O)Nc1ccc(S(=O)(=O)N2CCC(C(=O)NC3CCCCC3)CC2)cc1 | -5 | -2 | 101 | 1.1 | 1.1 | 2
CCOC(=O)CSc1ncnc2c(C(=O)OCC)c3n(c12)CCC3 | 0 | 10 | 104 | 1 | 1.3 | -10
Cc1ccc(CSCC(=O)N/N=C/c2cccc(OC3CSC3)c2)cc1 | -3 | -13 | 101 | 1 | 1.2 | 13
COc1cc(/C=N/Nc2nc(C)nc3c2cnn3-c2ccccc2)ccc1O | 0 | 50* | 109 | 1 | 0.5 | -50
COc1cccc(/C=N/n2c(N)nc3ccccc32)c1OC | 9 | -42 | 104 | 0.9 | 0.95 | 42
O=C(Nc1ccc(NC(=O)C2CC2)nc1)c1cccs1 | 6 | -31 | 117 | 0.9 | 1.2 | 31
O=C(NC(Cc1c[nH]c2ccccc12)C(=O)NCc1ccc(F)cc1)OCc1ccccc1 (configuration not stated) | -7 | -8 | 107 | 1.1 | 0.97 | 8
O=C(Nc1nc2ccccc2s1)c1ccc(F)cc1 | 64* | -173 | 107 | 0.4 | 9* | 173*
C#CCN1C(=O)S/C(=C\c2ccc(N3CCOCC3)cc2C)C1=O | 17 | -74 | 132* | 0.8 | 1.6 | 74
Cc1cc(NC(=O)c2ccc3c(c2)OCCO3)ccc1NC(=O)c1ccco1 | 82* | -14 | 105 | 0.2 | 1.5 | 14
Cc1ccc(C(=O)Nc2ccc(Br)cc2)cc1S(=O)(=O)Nc1ccccn1 | -2 | -16 | 107 | 1 | 1.1 | 16
COc1cccc(/C=N/Nc2nc(N3CCCC3)nc(N3CCCC3)n2)c1O | 0 | 19 | 101 | 1 | 0.33 | -19
COc1ccc(Nc2nc(N)nc(CSC(=S)N3CCN(C)CC3)n2)cc1 | 0 | -2 | 114 | 1 | 1.3 | 2
CC1(C)Cc2c(sc3nnn(Cc4ccc(Cl)cc4)c(=O)c23)CO1 | 3 | -5 | 89 | 1 | 1.5 | 5
